Measurements as given in ChEMBL document CHEMBL5247575 (J Med Chem, 2018).
pKi: −log10 of the molar value.

What was measured:
[1] = Inhibition of bacteria ADC-7 assessed as apparent inhibition constant using nitrocefin as substrate
[2] = system: Klebsiella pneumoniae; test: Antibacterial activity against Klebsiella pneumoniae jefferson 1775 producing OXA-48 by broth microdilution method; format: functional
[3] = system: Escherichia coli; test: Synergistic antibacterial activity against Escherichia coli DH10B transfected with pBC SK (-) OXA-48 assessed as cefepime MIC at 4 ug/ml by broth microdilution method; format: functional; settings: dose 4 µg/ml
Summary of the method: (§1)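 Broth microdilution per CLSI guidelines, using custom frozen panels. […] Each partner drug was also tested alone. MICs were run in triplicate and the modal value is reported.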

[4] = system: Klebsiella pneumoniae; test: Synergistic antibacterial activity against Klebsiella pneumoniae 660/1568 producing KPC-3 assessed as cefepime MIC at 4 ug/ml by broth microdilution method; format: functional; settings: dose 4 µg/ml; summary of the method: as §1
[5] = system: Klebsiella pneumoniae; test: Synergistic antibacterial activity against Klebsiella pneumoniae 1108/1989 producing KPC-3 assessed as cefepime MIC at 4 ug/ml by broth microdilution method; format: functional; settings: dose 4 µg/ml; summary of the method: as §1
[6] = system: Acinetobacter baumannii; test: Synergistic antibacterial activity against Acinetobacter baumannii PR323 producing OXA-24/40 assessed as cefepime MIC at 4 ug/ml by broth microdilution method; format: functional; settings: dose 4 µg/ml
[7] = system: Acinetobacter baumannii; test: Synergistic antibacterial activity against Acinetobacter baumannii PR440 producing OXA-23/24/40 assessed as cefepime MIC at 4 ug/ml by broth microdilution method; format: functional; settings: dose 4 µg/ml
[8] = system: Acinetobacter baumannii; test: Synergistic antibacterial activity against Acinetobacter baumannii PR474 producing OXA-23/24/40 assessed as cefepime MIC at 4 ug/ml by broth microdilution method; format: functional; settings: dose 4 µg/ml
[9] = system: Acinetobacter baumannii; test: Synergistic antibacterial activity against ADC deleted Acinetobacter baumannii transfected with pWH1266 producing OXA-24/40 assessed as cefepime MIC at 4 ug/ml by broth microdilution method; format: functional; settings: dose 4 µg/ml
[10] = system: Escherichia coli; test: Synergistic antibacterial activity against Escherichia coli DH10B transfected with pBC SK (-) PDC-3 assessed as cefepime MIC at 8 ug/ml by broth microdilution method; format: functional; settings: dose 8 µg/ml; summary of the method: as §1
[11] = system: Klebsiella pneumoniae; test: Synergistic antibacterial activity against Klebsiella pneumoniae 977/1916 producing KPC-3 assessed as cefepime MIC at 8 ug/ml by broth microdilution method; format: functional; settings: dose 8 µg/ml
[12] = system: Klebsiella pneumoniae; test: Synergistic antibacterial activity against Klebsiella pneumoniae 1315/2198 producing KPC-3 assessed as cefepime MIC at 8 ug/ml by broth microdilution method; format: functional; settings: dose 8 µg/ml; summary of the method: as §1
[13] = system: Klebsiella pneumoniae; test: Synergistic antibacterial activity against Klebsiella pneumoniae 440/1360 producing KPC-2 assessed as cefepime MIC at 8 ug/ml by broth microdilution method; format: functional; settings: dose 8 µg/ml; summary of the method: as §1
[14] = system: Acinetobacter baumannii; test: Synergistic antibacterial activity against Acinetobacter baumannii PR363 producing OXA-23 assessed as cefepime MIC at 8 ug/ml by broth microdilution method; format: functional; settings: dose 8 µg/ml
[15] = system: Acinetobacter baumannii; test: Synergistic antibacterial activity against Acinetobacter baumannii PR381 producing OXA-24/40 assessed as cefepime MIC at 8 ug/ml by broth microdilution method; format: functional; settings: dose 8 µg/ml
[16] = system: Acinetobacter baumannii; test: Synergistic antibacterial activity against Acinetobacter baumannii PR420 producing OXA-23/24/40 assessed as cefepime MIC at 8 ug/ml by broth microdilution method; format: functional; settings: dose 8 µg/ml
[17] = system: Acinetobacter baumannii; test: Synergistic antibacterial activity against Acinetobacter baumannii PR440 producing OXA-23/24/40 assessed as cefepime MIC at 8 ug/ml by broth microdilution method; format: functional; settings: dose 8 µg/ml
[18] = system: Acinetobacter baumannii; test: Synergistic antibacterial activity against Acinetobacter baumannii PR448 producing OXA-23 assessed as cefepime MIC at 8 ug/ml by broth microdilution method; format: functional; settings: dose 8 µg/ml
Summary of the method: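 Broth microdilution per CLSI guidelines in frozen panels. Test compound held at fixed 8 mg/L while the partner β-lactam concentration was increased. Run in triplicate; modal MIC reported.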

[19] = system: Acinetobacter baumannii; test: Synergistic antibacterial activity against Acinetobacter baumannii PR476 producing OXA-24/40 assessed as cefepime MIC at 8 ug/ml by broth microdilution method; format: functional; settings: dose 8 µg/ml
[20] = system: Acinetobacter baumannii; test: Synergistic antibacterial activity against ADC deleted Acinetobacter baumannii transfected with pWH1266 producing OXA-24/40 assessed as cefepime MIC at 8 ug/ml by broth microdilution method; format: functional; settings: dose 8 µg/ml
[21] = system: Escherichia coli; test: Synergistic antibacterial activity against Escherichia coli DH10B transfected with pBC SK (-) KPC-2 assessed as meropenem MIC at 4 ug/ml by broth microdilution method; format: functional; settings: dose 4 µg/ml
[22] = system: Escherichia coli; test: Synergistic antibacterial activity against Escherichia coli DH10B transfected with pBC SK (-) PDC-3 assessed as meropenem MIC at 4 ug/ml by broth microdilution method; format: functional; settings: dose 4 µg/ml; summary of the method: as §1
[23] = system: Acinetobacter baumannii; test: Synergistic antibacterial activity against ADC deleted Acinetobacter baumannii assessed as meropenem MIC at 4 ug/ml by broth microdilution method; format: functional; settings: dose 4 µg/ml
[24] = system: Klebsiella pneumoniae; test: Synergistic antibacterial activity against Klebsiella pneumoniae 729/1679 producing KPC-3 assessed as meropenem MIC at 4 ug/ml by broth microdilution method; format: functional; settings: dose 4 µg/ml; summary of the method: as §1
[25] = system: Klebsiella pneumoniae; test: Synergistic antibacterial activity against Klebsiella pneumoniae 776/1742 producing KPC-2 assessed as meropenem MIC at 4 ug/ml by broth microdilution method; format: functional; settings: dose 4 µg/ml
[26] = system: Klebsiella pneumoniae; test: Synergistic antibacterial activity against Klebsiella pneumoniae 1354/2241 producing KPC-3 assessed as meropenem MIC at 4 ug/ml by broth microdilution method; format: functional; settings: dose 4 µg/ml; summary of the method: as §1
[27] = system: Klebsiella pneumoniae; test: Synergistic antibacterial activity against Klebsiella pneumoniae NY BS producing OXA-232 assessed as meropenem MIC at 4 ug/ml by broth microdilution method; format: functional; settings: dose 4 µg/ml
[28] = system: Acinetobacter baumannii; test: Synergistic antibacterial activity against Acinetobacter baumannii PR359 producing OXA-23 assessed as meropenem MIC at 4 ug/ml by broth microdilution method; format: functional; settings: dose 4 µg/ml
[29] = system: Acinetobacter baumannii; test: Synergistic antibacterial activity against Acinetobacter baumannii PR408 producing OXA-24/40 assessed as meropenem MIC at 4 ug/ml by broth microdilution method; format: functional; settings: dose 4 µg/ml
[30] = system: Acinetobacter baumannii; test: Synergistic antibacterial activity against Acinetobacter baumannii PR474 producing OXA-23/24/40 assessed as meropenem MIC at 4 ug/ml by broth microdilution method; format: functional; settings: dose 4 µg/ml
[31] = system: Klebsiella pneumoniae; test: Synergistic antibacterial activity against Klebsiella pneumoniae 440/1360 producing KPC-2 assessed as meropenem MIC at 8 ug/ml by broth microdilution method; format: functional; settings: dose 8 µg/ml; summary of the method: as §1
[32] = system: Klebsiella pneumoniae; test: Synergistic antibacterial activity against Klebsiella pneumoniae 11978 producing OXA-48 assessed as meropenem MIC at 8 ug/ml by broth microdilution method; format: functional; settings: dose 8 µg/ml; summary of the method: as §1
[33] = system: Acinetobacter baumannii; test: Synergistic antibacterial activity against Acinetobacter baumannii PR323 producing OXA-24/40 assessed as meropenem MIC at 8 ug/ml by broth microdilution method; format: functional; settings: dose 8 µg/ml
[34] = system: Acinetobacter baumannii; test: Synergistic antibacterial activity against Acinetobacter baumannii PR381 producing OXA-24/40 assessed as meropenem MIC at 8 ug/ml by broth microdilution method; format: functional; settings: dose 8 µg/ml
[35] = system: Acinetobacter baumannii; test: Synergistic antibacterial activity against Acinetobacter baumannii PR474 producing OXA-23/24/40 assessed as meropenem MIC at 8 ug/ml by broth microdilution method; format: functional; settings: dose 8 µg/ml
[36] = system: Escherichia coli; test: Antibacterial activity against Escherichia coli DH10B by broth microdilution method; format: functional
[37] = system: Acinetobacter baumannii; test: Synergistic antibacterial activity against Acinetobacter baumannii PR420 producing OXA-23/24/40 assessed as cefepime MIC at 4 ug/ml by broth microdilution method; format: functional; settings: dose 4 µg/ml
[38] = system: Klebsiella pneumoniae; test: Synergistic antibacterial activity against Klebsiella pneumoniae 11978 producing OXA-48 assessed as meropenem MIC at 4 ug/ml by broth microdilution method; format: functional; settings: dose 4 µg/ml; summary of the method: as §1

Row | SMILES | pKi [1] | MIC [2] [µg/mL] | MIC [3] [µg/mL] | MIC [4] [µg/mL] | MIC [5] [µg/mL] | MIC [6] [µg/mL] | MIC [7] [µg/mL] | MIC [8] [µg/mL] | MIC [9] [µg/mL] | MIC [21] [µg/mL] | MIC [22] [µg/mL] | MIC [23] [µg/mL] | MIC [24] [µg/mL] | MIC [25] [µg/mL] | MIC [26] [µg/mL] | MIC [27] [µg/mL] | MIC [28] [µg/mL] | MIC [29] [µg/mL] | MIC [30] [µg/mL] | other results
1 | O=C(NNC(=O)[C@@H]1CC[C@@H]2CN1C(=O)N2OS(=O)(=O)O)[C@@H]1CCNC1 | 5.43 | > 16 | ≤ 0.12 | ≤ 0.12 | ≤ 0.12 | 4 | > 16 | 8 | 16 | ≤ 0.12 | ≤ 0.12 | > 16 | 0.25 | ≤ 0.12 | ≤ 0.12 | ≤ 0.12 | > 16 | > 16 | > 16 | MIC [10]: ≤ 0.12 µg/mL; MIC [11]: ≤ 0.12 µg/mL; MIC [12]: ≤ 0.12 µg/mL; MIC [13]: ≤ 0.12 µg/mL; MIC [14]: 8 µg/mL; MIC [15]: 16 µg/mL; MIC [16]: > 16 µg/mL; MIC [17]: > 16 µg/mL; MIC [18]: 8 µg/mL; MIC [19]: 2 µg/mL; MIC [20]: 16 µg/mL; MIC [31]: ≤ 0.12 µg/mL; MIC [32]: ≤ 0.12 µg/mL; MIC [33]: > 16 µg/mL; MIC [34]: > 16 µg/mL; MIC [35]: > 16 µg/mL
2 | NC(=O)[C@@H]1CC[C@@H]2CN1C(=O)N2OS(=O)(=O)[O-].[Na+] [AVIBACTAM SODIUM] | 4.72 | > 16 | ≤ 0.12 | ≤ 0.12 | ≤ 0.12 | > 16 | 16 | > 16 | > 16 | ≤ 0.12 | ≤ 0.12 | ≤ 0.12 | ≤ 0.12 | ≤ 0.12 | ≤ 0.12 | 0.5 | > 16 | > 16 | > 16 | MIC [36]: 4 µg/mL; MIC [37]: > 16 µg/mL; MIC [38]: 1 µg/mL
